In ChEMBL document CHEMBL1150225, “Cytotoxic cholestane glycosides from the bulbs of Ornithogalum saundersiae” (J Nat Prod, 2001):

System: HL-60
Experiment: Cytotoxicity against human HL60 cells after 72 hrs by MTT assay
Assay type: functional, cell-based
Details: HL-60, 72 h
How it was run: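 HL-60 leukemia cells kept in RPMI 1640 with 10% fetal bovine serum, L-glutamine, 100 units/mL penicillin and 100 μg/mL streptomycin. Cells at 3 × 10^4 cells/mL exposed continuously to compound for 72 h. Growth read by MTT reduction. IC50 (50% inhibition) calculated from each compound's dose–response curve.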

| SMILES | IC50 |
| --- | --- |
| COc1cc(C(=O)O[C@H]2[C@H](O[C@@H]3[C@@H](OC(C)=O)[C@H](O[C@H]4C[C@H]5[C@@H]6CC=C7C[C@@H](O)CC[C@]7(C)[C@H]6CC[C@]5(C)[C@@]4(O)[C@H](C)C(=O)CCC(C)C)OC[C@@H]3O)OC[C@@H](O[C@@H]3O[C@H](CO)[C@@H](O)[C@H](O)[C@H]3O)[C@@H]2O)cc(OC)c1OC | 14 nM |
| CC(C)CCC(=O)[C@@H](C)[C@@]1(O)[C@@H](O[C@@H]2OC[C@H](O)[C@H](O[C@@H]3OC[C@@H](O)[C@H](O)[C@H]3O)[C@H]2O)C[C@H]2[C@@H]3CC=C4C[C@@H](O)CC[C@]4(C)[C@H]3CC[C@@]21C | 190 nM |
| COc1cccc2c1C(=O)c1c(O)c3c(c(O)c1C2=O)C[C@@](O)(C(=O)CO)C[C@@H]3O[C@H]1C[C@H](N)[C@H](O)[C@H](C)O1 [DOXORUBICIN] | 7.2 nM |
| COc1cc([C@@H]2c3cc4c(cc3[C@@H](O[C@@H]3O[C@@H]5CO[C@@H](C)O[C@H]5[C@H](O)[C@H]3O)[C@H]3COC(=O)[C@H]23)OCO4)cc(OC)c1O [ETOPOSIDE] | 25 nM |
| CN(Cc1cnc2nc(N)nc(N)c2n1)c1ccc(C(=O)N[C@@H](CCC(=O)O)C(=O)O)cc1 [METHOTREXATE] | 12 nM |
